Tests used:
Format in all cases: functional
Mus musculus [1] = organism: Mus musculus; assay: Peroral dose required to reduce by 50% the score of excitatory behavior induced by intrathecal injection of ferrous chloride in mice; conditions: central, read-out: ID50 (the source's name)
Method in brief: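 Male Slc:ICR mice, 5 weeks old, 10 per dose. Compound given orally 30 min before intrathecal 5 μL of 50 mM FeCl2 in saline (between L6 and S1). Vehicle was water, or 0.5% gum arabic suspension. Behaviour scored 0–5 (biting to death) from 15 min to 1 h. ID50 from three or four doses, relative to vehicle score.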

Rattus norvegicus [2] = organism: Rattus norvegicus; assay: Inhibition of lipid peroxidation by rat liver microsomes; parameters: concentration or dose not given beside the values; conditions: dose or concentration not given here
Method in brief: (§1)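 Rat liver microsomes (S-9), 0.3 mg protein in 40 mM Tris-malate pH 7.4. Peroxidation started with a 1:1 mix of FeCl2 (0.25 mM) and NADPH (3 mM), then 1 h at 37 °C. Compound in DMSO added before incubation, tested up to 1 μM final. Thiobarbituric acid method read-out. Activity relative to DMSO vehicle; IC50 from four concentrations by nonlinear regression, otherwise % inhibition at 1 μM.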

Mus musculus [3] = organism: Mus musculus; assay: Percentage increase of locomotor activity in mice
Mus musculus [4] = assay: Locomotor activity was measured in mice after 1 hour administration of methamphetamine; parameters: unit not given here
Rattus norvegicus [5] = organism: Rattus norvegicus; assay: Concentration required to reduce by 50% the amount of lipid peroxide formed in rat liver microsomes; method in brief: as §1

Structure (SMILES)	ED50 (Mus musculus [1]) [mg/kg]	inhibition (Rattus norvegicus [2]) [%]	Increase (Mus musculus [3]) [%]	Locomotor activity (Mus musculus [4])	IC50 (Rattus norvegicus [5]) [nM]
Cc1cc2c(c(C)c1N)CC(C)(C)O2	16.3	14			
Cc1c(N)c(C)c2c(c1CN(C)C)OC(C)(C)C2	> 50	4			
Cc1ccc(S(=O)(=O)Nc2c(C)c(C)c3c(c2C)CC(C)(C)O3)cc1	> 100	3			
CCCSCC1(C)Cc2c(C)c(N)c(C)c(C)c2O1 (stereo not given)	24.6		56.4	1540	280
Cc1c(C)c2c(c(C)c1N)CC(C)(CNc1ccccc1)O2 (stereo not given)	15.7		70.4	1812	260
CNc1c(C)c(C)c2c(c1C)CC(C)(C)O2	16.6	18	84.7	1229	
Cc1c(C)c2c(c(C)c1N)C(c1ccc(C(C)C)cc1)C(C)(C)O2 (stereo not given)	> 50				290
Cc1c(C)c2c(c(C)c1N)CC(C)(CSc1nccn1C)O2 (stereo not given)	37.1	11	104.2	2228	
Cc1c(C)c2c(c(C)c1N)CC(C)(CN1CCN(C)CC1)O2 (stereo not given)	25.3	10	181.1	3154	
Cc1c(C)c2c(c(C)c1Nc1ccccc1)CC(C)(C)O2	> 50				280
Cc1c(C)c2c(c(C)c1Nc1ccc3c(c1)CC(C)(C)O3)CC(C)(C)O2	> 25				30
Cc1c(N)cc2c(c1C)OC(C)(C)C2	24.4	26			
Cc1c(C)c2c(c([N+](=O)[O-])c1N)CC(C)(C)O2	> 100	0			
Cc1c(C)c2c(c(C)c1N)CC(C)(CSCc1ccccc1)O2 (stereo not given)	32		33.6	1099	260
Cc1c(C)c2c(c(C)c1N)CC(C)(CNCCCCc1ccccc1)O2 (stereo not given)	17				80
Cc1c(C)c2c(c(C)c1N)CC(C)(C[S+]([O-])c1ccccc1)O2 (stereo not given)	31.3				660
CCNc1c(C)c(C)c2c(c1C)CC(C)(C)O2	38.9	16			
CCCCCc1ccc(C2c3c(C)c(N)c(C)c(C)c3OC2(C)C)cc1 (stereo not given)	42.2				50
Cc1c(C)c2c(c(C)c1Nc1cccnc1)CC(C)(C)O2	> 50	4			
Cc1c(C)c2c(c(C)c1Nc1ccc(Cl)cc1)CC(C)(C)O2	> 50				300
Cc1ccc(C2c3c(C)c(N)c(C)c(C)c3OC2(C)C)cc1 (stereo not given)	> 50				300

Structure (SMILES)	ED50 (Mus musculus [1]) [mg/kg]	inhibition (Rattus norvegicus [2]) [%]	Increase (Mus musculus [3]) [%]	Locomotor activity (Mus musculus [4])	IC50 (Rattus norvegicus [5]) [nM]
Cc1c(C)c2c(c(C)c1NS(C)(=O)=O)CC(C)(C)O2	> 100	-1			
CC(=O)Nc1c(C)c(C)c2c(c1C)CC(C)(C)O2	> 100	-2			
Cc1c(C)c2c(c(C)c1N)CC(C)(CBr)O2 (stereo not given)	16		34.5	1115	300
Cc1c(C)c2c(c(C)c1N)CC(C)(CCc1ccc(F)cc1)O2 (stereo not given)	11.5		80.1	1185	80
Cc1cc(N)c(C)c2c1OC(C)(C)C2	32.3	19			
Cc1c(C)c2c(c(C)c1N)CC(C)(CN1CCOCC1)O2 (stereo not given)	19.2		103.1	3209	410
Cc1c(C)c2c(c(C)c1N)C(C(C)C)C(C)(C)O2 (stereo not given)	14				290
Cc1c(C)c2c(c(C)c1N)C(c1cccnc1)C(C)(C)O2 (stereo not given)	32.1	22	52.1	1488	
Cc1c(C)c2c(c(C)c1N)CC(C)(CN1CCCCC1)O2 (stereo not given)	11.7	18	93.7	2960	
Cc1c(N)c(C)c2c(c1CC(C)C)OC(C)(C)C2	13.3				140
Cc1c(C)c2c(c(C)c1N)C(c1ccc(F)cc1)C(C)(C)O2 (stereo not given)	26.7		181.3	2156	280
Cc1c(C)c2c(c(C)c1N)CC(C)(CN1CCC(c3ccccc3)CC1)O2 (stereo not given)	10.4		1.8	<482	70
Cc1c(C)c2c(c(C)c1N)CC(C)(CN1CCN(C(c3ccccc3)c3ccccc3)CC1)O2 (stereo not given)	> 50		62.8	1664	70
Cc1c(C)c2c(c(C)c1N)CC(C)(CSc1ccncc1)O2 (stereo not given)	19.9		10.2	<892	630
Cc1c(C)c2c(c(C)c1NC=O)CC(C)(C)O2	> 100	0			
CCCNc1c(C)c(C)c2c(c1C)CC(C)(C)O2	51.1	24			
Cc1c(C)c2c(c(C)c1N)CC(C)(CN1CCN(c3ccccc3)CC1)O2 (stereo not given)	13.1		47.3	1484	70
Cc1c(C)c2c(c(C)c1N)CC(C)(CNCc1ccccc1)O2 (stereo not given)	9.1		46.1	1340	290
Cc1c(C)c2c(c(C)c1N)C(c1ccccc1)C(C)(C)O2 (stereo not given)	24.8		77.3	1845	290
CC(C)=Cc1c(C)c(N)c(C)c2c1OC(C)(C)C2	21.9				300
Cc1c(C)c2c(c(C)c1N)CC(C)(CCN(C)C)O2 (stereo not given)	19	4	115.2	2129	

Structure (SMILES)	ED50 (Mus musculus [1]) [mg/kg]	inhibition (Rattus norvegicus [2]) [%]	Increase (Mus musculus [3]) [%]	Locomotor activity (Mus musculus [4])	IC50 (Rattus norvegicus [5]) [nM]
CCOC(=O)Nc1c(C)c(C)c2c(c1C)CC(C)(C)O2	> 100	1			
COC(=O)/C=C\C1(C)Cc2c(C)c(N)c(C)c(C)c2O1 (stereo not given)	> 100	38			
Cc1c(C)c2c(c(C)c1N)CC(C)(C)O2	7.8		31.5	<509	760
Cc1c(N)c(C)c2c(c1CN1CCCCC1)OC(C)(C)C2	> 50	3			
CC1(C)Cc2cc(N)ccc2O1	> 100	5			
Cc1c(C)c2c(c(C)c1N)CC(C)(CSc1nc3ccccc3s1)O2 (stereo not given)	33.7		45.3	1391	70
Cc1c(C)c2c(c(N(C)C)c1N)CC(C)(C)O2	22.3				550
Cc1c(C)c2c(c(N)c1N)CC(C)(C)O2	> 50				300
Cc1c(C)c2c(c(C)c1N)CC(C)(CSCCC(=O)O)O2 (stereo not given)	43	0			
Cc1c(C)c2c(c(C)c1N)CC(C)(CSCCO)O2 (stereo not given)	> 50	11			
Cc1c(C)c2c(c(C)c1N)CC(C)(CS(=O)(=O)c1ccccc1)O2 (stereo not given)	36.6				800
Cc1c(C)c2c(c(C)c1N)CC(C)(CCN1CCCCC1)O2 (stereo not given)	18.4	8	206.5	<3549	
COCC1(C)Cc2c(C)c(N)c(C)c(C)c2O1 (stereo not given)	20.1		76.7	1934	300
Cc1c(C)c2c(c(C)c1N)CC(C)(Cn1ccnc1)O2 (stereo not given)	25	6	155.1	3950	
Cc1c(C)c2c(c(C)c1N)CC(C)(CSc1ccc(F)cc1)O2 (stereo not given)	17.9		61.8	1625	220
Cc1c(C)c2c(c(C)c1N)CC(C)(CSc1ccccc1)O2 (stereo not given)	24.7		24.7	<1098	270
Cc1c(C)c2c(c(C)c1N)CC(C)(COCc1ccccc1)O2 (stereo not given)	18.6		64	1657	280
CCC(=O)Nc1c(C)c(C)c2c(c1C)CC(C)(C)O2	> 100	1			
Cc1c(C)c2c(c(C)c1N)CC(C)(CSc1ccc(O)cc1)O2 (stereo not given)	> 50				220
CCCc1ccc(C2c3c(C)c(N)c(C)c(C)c3OC2(C)C)cc1 (stereo not given)	> 50				290
Cc1c(C)c2c(c(C)c1N)CC(C)(CNCCc1ccccc1)O2 (stereo not given)	14.2				290

Reference: ChEMBL document CHEMBL1129943, “5-aminocoumarans: dual inhibitors of lipid peroxidation and dopamine release with protective effects against central nervous system trauma and ischemia” (J Med Chem, 1997)
